Laboratory results as given in ChEMBL document CHEMBL1122642, “Biomimetic approach to potential benzodiazepine receptor agonists and antagonists” (J Med Chem, 1984).

target: not listed separately; assay: In vitro binding to GABA-A benzodiazepine receptor of rat cerebral cortical membranes; settings: not given
Outline: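 Rat cerebral cortex homogenised in Tris-HCl (50 mM, pH 7.4), washed three times by centrifugation at 20000g, 4 °C, and resuspended at 0.5–0.6 mg protein/mL. Incubated with 2 nM [3H]diazepam, 30 min, 4 °C. Stopped with ice-cold buffer, GF/B filtered, scintillation counted. Nonspecific binding with 3 μM unlabelled diazepam or clonazepam. […] Mean of two experiments.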

Which Kd does the source give for `CN1C(=O)CN=C(c2ccccc2)c2cc(Cl)ccc21` [DIAZEPAM] here?
The Kd was 5.6 µM.

target: GABA-A receptor; anion channel; assay: In vitro inhibition of [3H]diazepam binding to rat cerebral cortical membrane benzodiazepine receptors; settings: not given
Outline: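 Thrice-washed rat cerebral cortex membranes in 50 mM Tris-HCl pH 7.4 (0.5–0.6 mg/mL protein), incubated 30 min at 4 °C with 2 nM [3H]diazepam plus test compound. Stopped with ice-cold Tris, then GF/B filtration and scintillation counting. Nonspecific binding with 3 μM unlabeled diazepam or clonazepam.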

Which Ki does the source give for `O=C(O)C1Cc2[nH]cnc2CN1` (configuration not stated) here?
The Ki was over 50 µM.

With `OCc1cc2c3ccccc3nc-2c[nH]1` as the compound, how does the Ki read?
Its Ki is 1.47 µM.

Which Ki does the source give for `O=C(O)C1Cc2cc(O)c(O)cc2CN1` (configuration not stated) here?
Its Ki is over 50 µM.

For `O=c1ccc2nccc3c4ccccc4n1c23` [CANTHIN-6-ONE], which Ki is on record?
The Ki was 10 µM.

With `COC(=O)c1cc2c3ccccc3n3c(=O)ccc(n1)c23` as the compound, how does the Ki read?
Its Ki is 0.1 µM.

For `COC(=O)c1cc2[nH]cnc2c(-c2ccccc2)n1`, which Ki is on record?
Its Ki is 10 µM.

With `COC(=O)c1cc2cc(OC)c(OC)cc2cn1` as the compound, how does the Ki read?
The Ki was 10 µM.

Which Ki does the source give for `CCOC(=O)c1cc2c(cn1)[nH]c1ccccc12` here?
Its Ki is 0.001 µM.

With `COC(=O)C1Cc2ccccc2CN1` (configuration not stated) as the compound, how does the Ki read?
The Ki was over 50 µM.

For `COC(=O)c1cc2c(cn1)[nH]c1ccccc12` [BETA-CCM], which Ki is on record?
The Ki was 0.001 µM.

For `CC(=O)OCc1cc2c3ccccc3nc-2c[nH]1`, which Ki is on record?
Its Ki is 750 µM.

With `COC(=O)C1Cc2cc(OC)c(OC)cc2CN1` (configuration not stated) as the compound, how does the Ki read?
The Ki was 32 µM.

With `COC(=O)C1Cc2[nH]cnc2C(c2ccccc2)N1` (trans isomer) as the compound, how does the Ki read?
Its Ki is over 50 µM.

With `O=C(O)C1Cc2[nH]cnc2C(c2ccccc2)N1` (cis isomer) as the compound, how does the Ki read?
Its Ki is over 50 µM.

Which Ki does the source give for `COC(=O)C1Cc2[nH]cnc2C(c2c(CO)cnc(C)c2O)N1` (configuration not stated) here?
The Ki was over 50 µM.

With `CC(=O)c1cc2c3ccccc3nc-2c[nH]1` as the compound, how does the Ki read?
Its Ki is 0.058 µM.

For `COC(=O)c1cc2[nH]cnc2cn1`, which Ki is on record?
Its Ki is over 50 µM.

Which Ki does the source give for `NC(=O)c1cc2c3ccccc3nc-2c[nH]1` here?
The Ki was 0.068 µM.

For `Cc1ncc(CO)c(C2NCCc3ncn(C)c32)c1O` (configuration not stated), which Ki is on record?
The Ki was over 50 µM.

With `O=C1CCC2c3c(c4ccccc4n31)CCN2Cc1ccccc1` (configuration not stated) as the compound, how does the Ki read?
Its Ki is 11.2 µM.

organism: Rattus norvegicus; assay: In vitro inhibition of [3H]diazepam binding to GABA-A benzodiazepine receptor of rat cerebral cortical membranes at 50 uM; type: cell membranes; settings: Membrane

Which Inhibition does the source give for `COC(=O)C1Cc2c3n(c4ccccc24)C(=O)CCC3N1Cc1ccccc1` (configuration not stated) here?
The Inhibition was 17%.
